Measured values taken from the M2OR odorant receptor database.

Experiments:
Details in all cases: stereoisomer not certain
OR1A1 (Homo sapiens) = target: T1, OR1A1 (Homo sapiens) (UniProt Q9P1Q5)
T1 sequence (whole entry): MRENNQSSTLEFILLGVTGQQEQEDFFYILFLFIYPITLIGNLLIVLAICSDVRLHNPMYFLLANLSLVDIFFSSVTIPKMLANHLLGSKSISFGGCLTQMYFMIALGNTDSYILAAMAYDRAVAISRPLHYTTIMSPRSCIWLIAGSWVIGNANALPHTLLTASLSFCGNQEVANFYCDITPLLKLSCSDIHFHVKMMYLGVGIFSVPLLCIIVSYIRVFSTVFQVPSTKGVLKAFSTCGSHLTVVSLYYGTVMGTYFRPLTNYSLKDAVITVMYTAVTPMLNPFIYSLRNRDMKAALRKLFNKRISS
Outline: (§1)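 Transient luciferase assays in mammalian cell lines were common, though methods varied by source. The values come from published papers and their supplementary material, with extra details from the original authors when needed. Responsive refers to a measured signal the original authors judged statistically different from baseline, and non-responsive (inactive) to the remainder.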

OR13H1 (Homo sapiens) = target: T2, OR13H1 (Homo sapiens) (UniProt Q8NG92)
T2 sequence (whole entry): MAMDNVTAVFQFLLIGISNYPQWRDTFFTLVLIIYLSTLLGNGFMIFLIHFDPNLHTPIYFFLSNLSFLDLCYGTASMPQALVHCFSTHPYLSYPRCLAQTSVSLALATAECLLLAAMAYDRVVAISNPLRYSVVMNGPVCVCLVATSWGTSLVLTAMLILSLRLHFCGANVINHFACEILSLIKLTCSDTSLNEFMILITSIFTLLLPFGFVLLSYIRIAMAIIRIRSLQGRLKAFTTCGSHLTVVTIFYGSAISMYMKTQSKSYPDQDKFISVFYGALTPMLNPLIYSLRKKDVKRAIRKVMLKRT
Outline: as §1

OR13J1 (Homo sapiens) = target: T3, OR13J1 (Homo sapiens) (UniProt Q8NGT2)
T3 sequence (whole entry): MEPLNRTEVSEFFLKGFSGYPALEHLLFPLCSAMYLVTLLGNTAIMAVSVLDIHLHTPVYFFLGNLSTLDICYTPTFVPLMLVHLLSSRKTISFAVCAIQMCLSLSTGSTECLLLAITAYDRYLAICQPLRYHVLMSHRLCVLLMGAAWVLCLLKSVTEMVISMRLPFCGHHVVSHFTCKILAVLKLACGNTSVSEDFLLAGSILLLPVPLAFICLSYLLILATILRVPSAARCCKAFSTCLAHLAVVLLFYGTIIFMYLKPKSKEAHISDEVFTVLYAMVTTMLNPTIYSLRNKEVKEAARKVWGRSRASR
Outline: as §1

OR14A16 (Homo sapiens) = target: T4, OR14A16 (Homo sapiens) (UniProt Q8NHC5)
T4 sequence (whole entry): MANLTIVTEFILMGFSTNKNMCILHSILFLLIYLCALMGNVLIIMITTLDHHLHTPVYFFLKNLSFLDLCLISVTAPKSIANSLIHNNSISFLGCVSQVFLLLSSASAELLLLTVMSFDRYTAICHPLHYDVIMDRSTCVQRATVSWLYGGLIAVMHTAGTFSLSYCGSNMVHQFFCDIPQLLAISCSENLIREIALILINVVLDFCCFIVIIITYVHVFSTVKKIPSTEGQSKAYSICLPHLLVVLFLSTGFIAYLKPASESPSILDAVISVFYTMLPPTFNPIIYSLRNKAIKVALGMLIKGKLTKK
Outline: as §1

OR14A2 (Homo sapiens) = target: T5, OR14A2 (Homo sapiens) (UniProt Q96R54)
T5 sequence (whole entry): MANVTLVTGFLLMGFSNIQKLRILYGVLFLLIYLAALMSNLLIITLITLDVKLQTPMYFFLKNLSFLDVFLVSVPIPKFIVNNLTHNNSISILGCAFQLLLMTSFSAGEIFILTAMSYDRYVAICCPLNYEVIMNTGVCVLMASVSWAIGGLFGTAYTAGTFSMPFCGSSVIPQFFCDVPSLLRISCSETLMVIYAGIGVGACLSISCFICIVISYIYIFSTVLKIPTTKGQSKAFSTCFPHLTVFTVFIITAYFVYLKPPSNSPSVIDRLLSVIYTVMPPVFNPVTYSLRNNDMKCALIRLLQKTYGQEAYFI
Outline: as §1

OR14C36 (Homo sapiens) = target: T6, OR14C36 (Homo sapiens) (UniProt Q8NHC7)
T6 sequence (whole entry): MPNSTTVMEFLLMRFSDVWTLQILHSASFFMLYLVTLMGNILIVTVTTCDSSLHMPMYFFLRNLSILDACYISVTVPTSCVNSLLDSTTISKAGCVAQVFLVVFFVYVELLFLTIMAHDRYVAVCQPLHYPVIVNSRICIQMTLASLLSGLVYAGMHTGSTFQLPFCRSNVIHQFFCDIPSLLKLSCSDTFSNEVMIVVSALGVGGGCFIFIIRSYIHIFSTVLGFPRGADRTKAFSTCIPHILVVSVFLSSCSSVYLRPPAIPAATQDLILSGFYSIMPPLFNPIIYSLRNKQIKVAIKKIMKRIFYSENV
Outline: as §1

OR14I1 (Homo sapiens) = target: T7, OR14I1 (Homo sapiens) (UniProt A6ND48)
T7 sequence (whole entry): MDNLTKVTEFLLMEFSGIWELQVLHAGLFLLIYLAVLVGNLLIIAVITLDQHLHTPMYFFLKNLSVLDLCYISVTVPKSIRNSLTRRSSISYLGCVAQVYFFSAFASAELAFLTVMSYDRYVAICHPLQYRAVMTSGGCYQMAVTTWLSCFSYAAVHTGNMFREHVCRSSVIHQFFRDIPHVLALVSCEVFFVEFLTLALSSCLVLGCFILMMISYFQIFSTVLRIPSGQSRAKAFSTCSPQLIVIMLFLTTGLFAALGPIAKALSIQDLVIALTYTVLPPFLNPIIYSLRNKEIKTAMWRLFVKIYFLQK
Outline: as §1

OR14J1 (Homo sapiens) = target: T8, OR14J1 (Homo sapiens) (UniProt Q9UGF5)
T8 sequence (whole entry): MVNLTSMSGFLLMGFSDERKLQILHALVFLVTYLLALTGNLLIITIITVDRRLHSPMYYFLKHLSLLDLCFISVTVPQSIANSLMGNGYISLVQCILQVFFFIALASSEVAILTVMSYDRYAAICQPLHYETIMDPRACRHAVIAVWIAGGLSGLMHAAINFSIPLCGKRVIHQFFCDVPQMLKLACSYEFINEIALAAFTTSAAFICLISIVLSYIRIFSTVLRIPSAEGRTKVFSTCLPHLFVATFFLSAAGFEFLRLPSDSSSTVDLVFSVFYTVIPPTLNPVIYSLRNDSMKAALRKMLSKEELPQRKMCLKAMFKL
Outline: as §1

OR14K1 (Homo sapiens) = target: T9, OR14K1 (Homo sapiens) (UniProt Q8NGZ2)
T9 sequence (whole entry): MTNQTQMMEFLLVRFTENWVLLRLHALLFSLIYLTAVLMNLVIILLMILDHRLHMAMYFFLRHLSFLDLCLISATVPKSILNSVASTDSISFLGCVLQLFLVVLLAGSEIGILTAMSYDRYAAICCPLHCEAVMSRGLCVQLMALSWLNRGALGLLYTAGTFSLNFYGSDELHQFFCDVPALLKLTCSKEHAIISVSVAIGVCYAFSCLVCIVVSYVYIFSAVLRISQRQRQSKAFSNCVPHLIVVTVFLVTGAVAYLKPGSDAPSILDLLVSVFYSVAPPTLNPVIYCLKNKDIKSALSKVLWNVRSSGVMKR
Outline: as §1

Measured: odorant receptor agonist call

CCOC(=O)C(C)C
inactive: OR1A1 (Homo sapiens)

CC(CO)CS (stereo not drawn)
active: OR14J1 (Homo sapiens)
inactive: all other assays above

CCCC(S)CCOC(C)=O (stereo not drawn)
active: OR1A1 (Homo sapiens)
inactive: all other assays above

Cc1cnc(C)c(C)n1
inactive: all assays above

COc1ccc2ccc(=O)oc2c1
inactive: OR1A1 (Homo sapiens)

CCCC(C)=O
inactive: OR1A1 (Homo sapiens)

CCC1OC(C)=C(O)C1=O (stereo not drawn)
inactive: all assays above

CCc1ccc(O)cc1
inactive: OR1A1 (Homo sapiens)

CC1=C(O)C(=O)OC1C (stereo not drawn)
inactive: all assays above

Cc1ccc(O)cc1
inactive: OR1A1 (Homo sapiens)

CCCC(S)CCO (stereo not drawn)
inactive: OR1A1 (Homo sapiens)

CC1=NC(C)C(C)S1 (stereo not drawn)
inactive: all assays above

CC1CCCCCCCCCCCCC(=O)C1 (stereo not drawn)
active: OR1A1 (Homo sapiens)
inactive: all other assays above

CCCCS
inactive: OR1A1 (Homo sapiens)

CC(=O)c1c(C)c([N+](=O)[O-])c(C(C)(C)C)c([N+](=O)[O-])c1C
inactive: all assays above

CCCCCC(S)C(C)CO (stereo not drawn)
inactive: all assays above
